{"source": "paper PMC2652879", "about": "(Clinical cancer research : an official journal of the …, 2008)", "key": {"[1]": {"experiment": "AG014447 concentration in tumour biopsy homogenates", "format": "in vivo, human", "conditions": "samples taken 5 hours (24 hr in 3 patients) after administration"}, "[2]": {"experiment": "Plasma pharmacokinetics of AG014447", "format": "in vivo, human", "conditions": "for effect of TMZ on pharmacokinetics (interaction): after a single dose or multiple doses"}, "PARP [3]": {"target": "T1, PARP (Homo sapiens, UniProt P09874)", "T1 sequence (P09874 whole entry)": "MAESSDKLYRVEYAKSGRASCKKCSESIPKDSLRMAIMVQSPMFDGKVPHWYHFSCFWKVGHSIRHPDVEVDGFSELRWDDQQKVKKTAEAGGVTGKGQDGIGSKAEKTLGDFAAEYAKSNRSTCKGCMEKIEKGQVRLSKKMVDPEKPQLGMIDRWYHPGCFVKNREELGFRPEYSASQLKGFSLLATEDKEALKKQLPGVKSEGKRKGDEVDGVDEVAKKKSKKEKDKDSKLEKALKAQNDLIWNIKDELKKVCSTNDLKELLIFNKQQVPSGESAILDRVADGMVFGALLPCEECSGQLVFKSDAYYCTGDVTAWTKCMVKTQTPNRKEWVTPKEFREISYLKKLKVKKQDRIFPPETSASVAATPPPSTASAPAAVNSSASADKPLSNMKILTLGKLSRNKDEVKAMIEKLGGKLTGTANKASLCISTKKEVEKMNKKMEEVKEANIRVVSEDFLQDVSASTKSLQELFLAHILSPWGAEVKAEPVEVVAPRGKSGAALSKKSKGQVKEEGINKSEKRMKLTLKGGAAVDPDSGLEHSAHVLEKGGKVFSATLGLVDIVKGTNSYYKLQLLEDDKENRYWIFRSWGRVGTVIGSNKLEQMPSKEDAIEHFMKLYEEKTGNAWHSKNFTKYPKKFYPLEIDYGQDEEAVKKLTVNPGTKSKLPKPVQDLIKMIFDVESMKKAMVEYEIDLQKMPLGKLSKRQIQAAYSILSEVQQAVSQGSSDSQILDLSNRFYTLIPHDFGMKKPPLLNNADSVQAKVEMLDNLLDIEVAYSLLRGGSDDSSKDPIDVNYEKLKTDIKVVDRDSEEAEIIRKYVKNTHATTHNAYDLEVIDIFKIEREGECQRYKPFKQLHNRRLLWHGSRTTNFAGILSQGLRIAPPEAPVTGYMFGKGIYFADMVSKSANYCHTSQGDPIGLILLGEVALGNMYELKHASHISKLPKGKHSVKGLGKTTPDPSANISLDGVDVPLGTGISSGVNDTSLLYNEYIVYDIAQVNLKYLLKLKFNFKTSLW", "experiment": "PARP activity immunoassay in paired tumour biopsies of melanoma patients", "format": "in vivo", "how_it_was_run": "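Chemonaive melanoma patients (part 2) received PARP inhibitor at PID with temozolomide escalated to at most 200 mg/m2; one extra level used 18 mg/m2 inhibitor plus 200 mg/m2 temozolomide. Paired biopsies were taken at baseline and after the first inhibitor dose (4, 5 or 24 h stated). PAR formation was quantified immunologically ex vivo. Activity was expressed as percentage of the same patient's pre-treatment biopsy.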"}, "[4]": {"system": "DNA strand breaks in PBLs", "experiment": "Alkaline Comet assay for DNA strand breaks in PBLs of patients", "format": "in vivo, human", "how_it_was_run": "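Alkaline Comet assay (modified Olive method) on peripheral blood mononuclear cells, with slides stained with SYBR gold. Blood was sampled in cycle 1 before, 4 h and 24 h after temozolomide, following a daily 30 min IV infusion of test compound. For each sample, 50 cells from two slides were scored for % tail DNA and Olive tail moment, and means were taken. Readings were averaged by dose cohort (up to 6 patients).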"}, "PARP [5]": {"system": "PARP", "conditions": "most efficacious dose of AG014699 combined with TMZ; cited from earlier work"}, "[6]": {"experiment": "Toxicity / dose limiting toxicity in phase I trial", "format": "in vivo, human", "conditions": "for dose recommended for future studies: combination, x5 every 28 days"}, "advanced solid tumors": {"system": "advanced solid tumors", "experiment": "Tumour response by RECIST in phase I patients", "format": "in vivo, human", "conditions": "AG014699 + TMZ", "how_it_was_run": "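Patients with advanced solid tumours received a daily 30 min IV infusion of test compound followed by oral temozolomide for 5 consecutive days, repeated every 28 days. Response was assessed by RECIST every 2 cycles, and patients completing 2 cycles were evaluable.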"}, "metastatic melanoma": {"system": "metastatic melanoma", "conditions": "phase II, AG014699 with TMZ, preliminary results; cited from earlier work"}, "PARP [7]": {"target": "T1, PARP", "experiment": "PARP activity immunoassay ex vivo in peripheral blood lymphocytes", "how_it_was_run": "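Patients with solid tumours (part 1) got one IV dose of PARP inhibitor on day -7, then temozolomide 100 mg/m2/day x5 q28 days with the inhibitor, over 5 escalating dose levels. PBLs were sampled at baseline, end of infusion, 4-6 h and 24 h on days -7, 1 and 4 of cycle 1, plus day 8 at PID. PAR formation was quantified immunologically ex vivo. PID: maximal (≥50%) activity reduction at 24 h, with no gain over the preceding dose.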"}, "SW620 tumours": {"system": "SW620 tumours", "conditions": "most efficacious dose of AG014699 combined with TMZ; animals bearing SW620 tumours; cited from earlier work"}, "[8]": {"conditions": "cited from earlier work"}}, "data": [{"molecule": "CNCc1ccc(-c2[nH]c3cc(F)cc4c3c2CCNC4=O)cc1", "note": "[AG014447]", "values": [{"measurement": "concentration in tumour biopsy homogenates, range", "setting": "[1]", "result": "5-110 ng/g tumour protein"}, {"measurement": "effect of TMZ on pharmacokinetics (interaction)", "setting": "[2]; listed as AG-014447", "result": "no evidence that TMZ has an effect"}, {"measurement": "mean terminal half-life (CV%)", "setting": "[2]; mean for the treated population", "result": "9.5 (50.4) hours"}]}, {"molecule": "CNCc1ccc(-c2[nH]c3cc(F)cc4c3c2CCNC4=O)cc1", "note": "[AG014699]", "values": [{"measurement": "Mean tumor PARP inhibition", "setting": "PARP [3]; at 5 hours", "result": 92, "unit": "%"}, {"measurement": "tumor PARP inhibition, range", "setting": "PARP [3]; at 5 hours", "result": "46 - 97%"}, {"measurement": "PARP inhibition in paired tumour biopsies", "setting": "PARP [3]; part 2, all biopsies, 12 and 18 mg/m^2", "result": "> 50", "unit": "%"}, {"measurement": "mean increase in Comet tail size at 24 h vs 4 h", "setting": "[4]; Day 1, PARP inhibitory doses (12-18 mg/m^2) with TMZ, p=0.03", "result": 3, "unit": "%"}, {"measurement": "mean decrease in Comet tail size at 24 h vs 4 h", "setting": "[4]; Day 1, lower doses (1-8 mg/m^2) with TMZ", "result": 8, "unit": "%"}, {"measurement": "DNA single strand breaks (SSB)", "setting": "[4]; all patients treated at PID", "result": "increases in DNA SSB"}, {"measurement": "DNA damage in PBLs (Comet analysis)", "setting": "[4]; patients treated with AG014699 and TMZ", "result": "evidence of DNA damage in all patients"}, {"measurement": "xenograft PARP inhibition", "setting": "PARP [5]", "result": 50, "unit": "%"}, {"measurement": "pharmacokinetic linearity", "setting": "[2]; 1-18 mg/m^2, 30 minute IV infusion", "result": "linear"}, {"measurement": "exposure (AUC0-24hr) in predicted extensive vs poor CYP2D6 metabolism", "setting": "[2]; CYP2D6 genotype *4,*4 vs wild type/heterozygous", "result": "similar"}, {"measurement": "effect of TMZ on pharmacokinetics (interaction)", "setting": "[2]", "result": "no interaction"}, {"measurement": "t^1/2 mean", "setting": "[2]; cohort 2, 699 dose 2 mg/m^2 (n=3), TMZ dose 100, day 1", "result": 3.8, "unit": "h"}, {"measurement": "t^1/2 mean", "setting": "[2]; cohort 2, 699 dose 2 mg/m^2 (n=3), TMZ dose 100, day 4", "result": 8.0, "unit": "h"}, {"measurement": "t^1/2 mean", "setting": "[2]; cohort 2, 699 dose 2 mg/m^2 (n=3), TMZ dose 100, day -7", "result": 6.9, "unit": "h"}, {"measurement": "t^1/2 mean", "setting": "[2]; cohort 3, 699 dose 4 mg/m^2 (n=3), TMZ dose 100, day 1", "result": 10.6, "unit": "h"}, {"measurement": "t^1/2 mean", "setting": "[2]; cohort 3, 699 dose 4 mg/m^2 (n=3), TMZ dose 100, day 4", "result": 10.9, "unit": "h"}, {"measurement": "t^1/2 mean", "setting": "[2]; cohort 3, 699 dose 4 mg/m^2 (n=3), TMZ dose 100, day -7", "result": 23.2, "unit": "h"}, {"measurement": "t^1/2 mean", "setting": "[2]; cohort 4, 699 dose 8 mg/m^2 (n=4), TMZ dose 100, day 1", "result": 13.9, "unit": "h"}, {"measurement": "t^1/2 mean", "setting": "[2]; cohort 4, 699 dose 8 mg/m^2 (n=4), TMZ dose 100, day 4", "result": 18.3, "unit": "h"}, {"measurement": "t^1/2 mean", "setting": "[2]; cohort 4, 699 dose 8 mg/m^2 (n=4), TMZ dose 100, day -7", "result": 19.9, "unit": "h"}, {"measurement": "t^1/2 mean", "setting": "[2]; cohort 5-8, 699 dose 12 mg/m^2 (n=12), TMZ dose 100-200, day 1", "result": 15.0, "unit": "h"}, {"measurement": "t^1/2 mean", "setting": "[2]; cohort 5-8, 699 dose 12 mg/m^2 (n=12), TMZ dose 100-200, day 4", "result": 16.8, "unit": "h"}, {"measurement": "t^1/2 mean", "setting": "[2]; cohort 5-8, 699 dose 12 mg/m^2 (n=12), TMZ dose 100-200, day -7", "result": 11.5, "unit": "h"}, {"measurement": "t^1/2 mean", "setting": "[2]; cohort 9, 699 dose 18 mg/m^2 (n=6), TMZ dose 200, day 1", "result": 16.0, "unit": "h"}, {"measurement": "t^1/2 mean", "setting": "[2]; cohort 9, 699 dose 18 mg/m^2 (n=6), TMZ dose 200, day 4", "result": 15.2, "unit": "h"}, {"measurement": "t^1/2 mean", "setting": "[2]; cohort 9, 699 dose 18 mg/m^2 (n=6), TMZ dose 200, day -7", "result": 13.1, "unit": "h"}, {"measurement": "inter-subject variability of normalized AUC0-24h", "setting": "[2]; normalized for actual dose and for mg/m^2 dose (both cases)", "result": 54, "unit": "%"}, {"measurement": "dose limiting toxicity observed", "setting": "[6]; AG014699 18 mg/m^2/day given with TMZ 200 mg/m^2/day", "result": "Myelosuppression"}, {"measurement": "DLTs and other grade 3/4 toxicity", "setting": "[6]; Part 1 cohort 1, AG014699 1 mg/m^2 + TMZ 100 mg/m^2, 3 patients, 30 cycles", "result": "None"}, {"measurement": "DLTs and other grade 3/4 toxicity", "setting": "[6]; Part 1 cohort 2, AG014699 2 mg/m^2 + TMZ 100 mg/m^2, 4 patients, 11 cycles", "result": "None"}, {"measurement": "DLTs and other grade 3/4 toxicity", "setting": "[6]; Part 1 cohort 3, AG014699 4 mg/m^2 + TMZ 100 mg/m^2, 4 patients, 20 cycles", "result": "None"}, {"measurement": "DLTs and other grade 3/4 toxicity", "setting": "[6]; Part 1 cohort 4, AG014699 8 mg/m^2 + TMZ 100 mg/m^2, 4 patients, 5 cycles", "result": "None"}, {"measurement": "DLTs and other grade 3/4 toxicity", "setting": "[6]; Part 1 cohort 5, AG014699 12 mg/m^2 + TMZ 100 mg/m^2, 3 patients, 11 cycles", "result": "None"}, {"measurement": "DLTs and other grade 3/4 toxicity", "setting": "[6]; Part 2 cohort 6, AG014699 12 mg/m^2 + TMZ 135 mg/m^2, 3 patients, 6 cycles", "result": "None"}, {"measurement": "DLTs and other grade 3/4 toxicity", "setting": "[6]; Part 2 cohort 7, AG014699 12 mg/m^2 + TMZ 170 mg/m^2, 3 patients, 10 cycles", "result": "None"}, {"measurement": "DLTs and other grade 3/4 toxicity", "setting": "[6]; Part 2 cohort 8, AG014699 12 mg/m^2 + TMZ 200 mg/m^2, 3 patients, 16 cycles", "result": "None"}, {"measurement": "Recommended dose", "setting": "[6]; combination with temozolomide", "result": 12, "unit": "mg/m^2"}, {"measurement": "dose recommended for future studies", "setting": "[6]", "result": 12, "unit": "mg/m^2/day"}, {"measurement": "DLT", "setting": "[6]; part 2, PARP inhibitory dose of AG014699 with 200 mg/m^2 temozolomide", "result": "without DLT"}, {"measurement": "tolerability of the combination with temozolomide", "setting": "[6]; patients, no toxic deaths", "result": "well tolerated"}, {"measurement": "toxicity attributable to AG014699 alone", "setting": "[6]; patients, single agent", "result": "No toxicity of any kind"}, {"measurement": "tumour response in patients with metastatic melanoma", "setting": "advanced solid tumors; no prior chemotherapy for melanoma", "result": "one documented complete and one partial response"}, {"measurement": "tumour response in a patient with a desmoid tumour", "setting": "advanced solid tumors; previously treated with surgery and imatinib", "result": "a further partial response"}, {"measurement": "partial response rate", "setting": "metastatic melanoma", "result": 17, "unit": "%"}, {"measurement": "patients having stable disease for 6 months or more", "setting": "metastatic melanoma", "result": 17, "unit": "%"}, {"measurement": "PBL PARP enzyme activity recovered, of baseline", "setting": "PARP [7]; 12 mg/m^2/day, cycle 1 day 8, 72 hours after the last dose", "result": "~50", "unit": "%"}, {"measurement": "PARP inhibition in PBLs", "setting": "PARP [7]; all AG014699 dose levels, at the end of infusion", "result": "> 90", "unit": "%"}, {"measurement": "inhibition of PBL PARP activity", "setting": "PARP [7]; at PID 12 mg/m^2", "result": "74 -97%"}, {"measurement": "PARP-inhibitory dose (PID)", "setting": "PARP [7]; based on PBL (surrogate tissue) PARP inhibition, with TMZ 100 mg/m^2 daily x 5", "result": 12, "unit": "mg/m^2"}, {"measurement": "recovery of PBL PARP activity over 24 hours", "setting": "PARP [7]; doses above 8 mg/m^2", "result": "no recovery was observed"}, {"measurement": "recovery of PBL PARP activity over 24 hours", "setting": "PARP [7]; lower dose levels", "result": "recovery of enzyme activity over 24 hours"}, {"measurement": "PARP-inhibitory dose (PID)", "setting": "PARP [7]; part 1, 5 dose levels, TMZ 100 mg/m^2/day", "result": 12, "unit": "mg/m^2/day"}, {"measurement": "antitumour efficacy", "setting": "SW620 tumours", "result": "cures were seen"}]}, {"molecule": "Cn1nnc2c(C(N)=O)ncn2c1=O", "note": "[Temozolomide, reference compound]", "values": [{"measurement": "Recommended dose", "setting": "[6]; combination with AG014699", "result": 200, "unit": "mg/m2"}, {"measurement": "dose recommended for future studies", "setting": "[6]", "result": 200, "unit": "mg/m^2/day"}, {"measurement": "tolerability", "setting": "[8]; TMZ 200 mg/m^2/day", "result": "well tolerated"}, {"measurement": "toxicity", "setting": "[8]; TMZ 225 mg/m^2/day", "result": "significant myelosuppression"}]}]}
